Data published in ChEMBL document CHEMBL3351667, “A chemical tuned strategy to develop novel irreversible EGFR-TK inhibitors with improved safety and pharmacokinetic profiles” (J Med Chem, 2014).
Blank lines part the entries; values can stand above or below the compound they belong to.

How the values were obtained:
A-431 = assay: cells; assay type: functional, cell-based; details: Homo sapiens, A-431, 48 h
[1] = biological target: Epidermal growth factor receptor (Homo sapiens, UniProt P00533, T790M); assay type: protein assay
Sequence of Epidermal growth factor receptor (Homo sapiens, UniProt P00533, T790M) (P00533 25-1210 T790M limits assumed): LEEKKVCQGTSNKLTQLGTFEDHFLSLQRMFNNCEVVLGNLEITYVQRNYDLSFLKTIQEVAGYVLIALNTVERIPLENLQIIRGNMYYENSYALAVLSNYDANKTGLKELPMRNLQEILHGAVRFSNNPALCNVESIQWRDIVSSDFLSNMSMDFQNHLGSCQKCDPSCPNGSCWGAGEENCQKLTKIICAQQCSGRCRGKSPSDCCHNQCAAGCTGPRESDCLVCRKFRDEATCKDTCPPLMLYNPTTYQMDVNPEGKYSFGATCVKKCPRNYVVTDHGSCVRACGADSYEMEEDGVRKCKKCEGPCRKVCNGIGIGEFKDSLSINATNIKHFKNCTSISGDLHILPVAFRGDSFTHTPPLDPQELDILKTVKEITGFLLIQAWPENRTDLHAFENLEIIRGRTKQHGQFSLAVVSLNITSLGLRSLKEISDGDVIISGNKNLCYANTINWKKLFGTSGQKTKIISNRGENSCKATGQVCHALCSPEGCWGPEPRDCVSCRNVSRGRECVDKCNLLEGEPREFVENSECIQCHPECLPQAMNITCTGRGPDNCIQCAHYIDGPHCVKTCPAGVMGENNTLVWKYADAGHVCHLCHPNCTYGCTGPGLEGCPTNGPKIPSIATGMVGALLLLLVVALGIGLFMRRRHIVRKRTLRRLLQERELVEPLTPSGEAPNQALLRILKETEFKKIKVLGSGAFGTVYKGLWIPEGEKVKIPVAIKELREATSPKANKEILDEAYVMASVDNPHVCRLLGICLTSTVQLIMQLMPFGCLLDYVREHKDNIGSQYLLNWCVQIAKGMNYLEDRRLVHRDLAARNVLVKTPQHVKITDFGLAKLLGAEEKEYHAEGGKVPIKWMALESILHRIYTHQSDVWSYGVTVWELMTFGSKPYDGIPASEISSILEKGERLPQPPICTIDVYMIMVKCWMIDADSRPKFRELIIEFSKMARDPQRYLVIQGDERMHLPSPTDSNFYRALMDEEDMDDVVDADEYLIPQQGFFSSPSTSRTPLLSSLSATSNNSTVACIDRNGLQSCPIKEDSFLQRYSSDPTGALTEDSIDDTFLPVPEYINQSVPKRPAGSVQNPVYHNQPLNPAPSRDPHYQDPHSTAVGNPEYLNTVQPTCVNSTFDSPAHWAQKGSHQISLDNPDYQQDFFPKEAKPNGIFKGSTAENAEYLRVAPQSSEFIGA

NCI-H1975 [2] = assay: cells; assay type: functional, cell-based; details: Homo sapiens, NCI-H1975, 48 h
[3] = biological target: Receptor tyrosine-protein kinase erbB-2 (Homo sapiens, UniProt P04626); assay: Inhibition of wild type HER2 (unknown origin) incubated for 5 mins by HTRF assay
Sequence of Receptor tyrosine-protein kinase erbB-2 (P04626 whole entry): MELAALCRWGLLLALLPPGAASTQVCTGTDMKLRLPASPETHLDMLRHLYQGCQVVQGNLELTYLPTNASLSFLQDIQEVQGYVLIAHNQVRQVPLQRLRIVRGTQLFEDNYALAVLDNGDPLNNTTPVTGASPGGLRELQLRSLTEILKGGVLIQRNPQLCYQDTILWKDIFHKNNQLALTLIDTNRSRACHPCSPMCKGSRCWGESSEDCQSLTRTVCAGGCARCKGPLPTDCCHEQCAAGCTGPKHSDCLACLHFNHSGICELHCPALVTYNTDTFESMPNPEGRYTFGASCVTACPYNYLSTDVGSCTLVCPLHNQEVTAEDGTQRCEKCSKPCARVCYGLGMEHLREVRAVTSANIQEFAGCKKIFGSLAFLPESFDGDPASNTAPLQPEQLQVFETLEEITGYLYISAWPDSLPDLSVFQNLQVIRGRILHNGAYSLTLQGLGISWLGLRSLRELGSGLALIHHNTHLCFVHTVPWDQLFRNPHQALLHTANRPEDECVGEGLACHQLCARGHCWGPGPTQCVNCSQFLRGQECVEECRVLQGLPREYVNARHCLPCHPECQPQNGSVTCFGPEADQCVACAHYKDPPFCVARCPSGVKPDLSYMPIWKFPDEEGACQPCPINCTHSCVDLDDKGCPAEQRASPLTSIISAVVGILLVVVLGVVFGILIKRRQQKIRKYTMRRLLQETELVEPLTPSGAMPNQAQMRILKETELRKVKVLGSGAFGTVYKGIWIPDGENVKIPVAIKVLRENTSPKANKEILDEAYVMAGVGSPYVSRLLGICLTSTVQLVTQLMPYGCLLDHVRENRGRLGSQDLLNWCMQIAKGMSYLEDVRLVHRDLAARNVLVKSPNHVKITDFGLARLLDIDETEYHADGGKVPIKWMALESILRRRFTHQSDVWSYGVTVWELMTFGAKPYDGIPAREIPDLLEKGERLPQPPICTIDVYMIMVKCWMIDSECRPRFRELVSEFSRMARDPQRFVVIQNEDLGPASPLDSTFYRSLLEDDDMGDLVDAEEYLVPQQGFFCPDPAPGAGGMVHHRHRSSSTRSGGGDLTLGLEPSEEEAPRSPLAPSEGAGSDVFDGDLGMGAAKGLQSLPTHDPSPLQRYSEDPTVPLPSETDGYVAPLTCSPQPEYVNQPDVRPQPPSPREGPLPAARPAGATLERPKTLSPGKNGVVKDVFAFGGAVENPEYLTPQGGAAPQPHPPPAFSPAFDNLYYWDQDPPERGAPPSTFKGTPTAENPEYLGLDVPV

[4] = biological target: Epidermal growth factor receptor (Homo sapiens, UniProt P00533);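 also: inhibition of wild-type EGFR read out by HTRF, with a 5 min incubation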
Sequence of Epidermal growth factor receptor (Homo sapiens, UniProt P00533) (P00533 whole entry): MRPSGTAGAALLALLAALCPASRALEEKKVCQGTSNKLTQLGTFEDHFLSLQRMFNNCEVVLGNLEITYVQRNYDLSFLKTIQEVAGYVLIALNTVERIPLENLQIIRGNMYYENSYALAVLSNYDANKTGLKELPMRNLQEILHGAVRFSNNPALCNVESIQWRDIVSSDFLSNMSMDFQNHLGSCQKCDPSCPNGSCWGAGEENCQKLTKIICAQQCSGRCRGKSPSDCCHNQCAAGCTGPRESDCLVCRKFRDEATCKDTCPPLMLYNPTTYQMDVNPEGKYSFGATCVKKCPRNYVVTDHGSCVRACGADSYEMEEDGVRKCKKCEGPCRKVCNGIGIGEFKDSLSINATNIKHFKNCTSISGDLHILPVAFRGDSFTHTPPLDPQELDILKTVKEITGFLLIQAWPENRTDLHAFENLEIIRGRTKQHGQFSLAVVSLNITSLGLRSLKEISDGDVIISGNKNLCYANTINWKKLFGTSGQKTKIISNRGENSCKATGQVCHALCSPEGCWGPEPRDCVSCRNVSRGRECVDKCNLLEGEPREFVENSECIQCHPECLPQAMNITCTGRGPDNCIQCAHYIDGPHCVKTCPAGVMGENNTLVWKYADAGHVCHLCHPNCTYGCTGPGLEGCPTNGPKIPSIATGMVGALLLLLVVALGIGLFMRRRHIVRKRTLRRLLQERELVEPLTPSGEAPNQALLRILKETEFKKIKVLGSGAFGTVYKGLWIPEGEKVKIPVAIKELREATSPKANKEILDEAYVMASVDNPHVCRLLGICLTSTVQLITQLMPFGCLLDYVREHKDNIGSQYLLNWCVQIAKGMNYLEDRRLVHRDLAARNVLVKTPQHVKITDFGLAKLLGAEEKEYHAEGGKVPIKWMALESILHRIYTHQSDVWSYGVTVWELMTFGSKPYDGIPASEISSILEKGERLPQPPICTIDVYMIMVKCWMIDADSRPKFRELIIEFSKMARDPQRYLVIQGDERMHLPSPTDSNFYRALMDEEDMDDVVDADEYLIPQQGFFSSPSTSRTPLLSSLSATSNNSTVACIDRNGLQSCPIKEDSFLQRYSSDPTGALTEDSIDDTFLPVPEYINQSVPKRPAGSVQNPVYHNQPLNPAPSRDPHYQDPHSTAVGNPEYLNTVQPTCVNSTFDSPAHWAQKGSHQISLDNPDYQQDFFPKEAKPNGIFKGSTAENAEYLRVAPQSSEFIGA

[5] = Oral bioavailability in BALB/c mouse at 10 mg/kg after 24 hrs by LC/MS/MS method; assay type: ADME, organism-based; details: in vivo
Cytochrome P450 2C9 = Cytochrome P450 2C9 (Homo sapiens, UniProt P11712); assay: Inhibition of CYP2C9 in human hepatic microsomes after 20 mins by LC/MS/MS method; assay type: ADME, Liver
[6] = AUC (0 to infinity) in BALB/c mouse at 10 mg/kg, po after 24 hrs by LC/MS/MS method; assay type: ADME, organism-based, Plasma; set-up: dose 10 mg/kg, route oral, time infinity; details: BALB/c, plasma
[7] = Apparent clearance in BALB/c mouse at 10 mg/kg, po after 24 hrs by LC/MS/MS method; assay type: ADME, organism-based; set-up: dose 10 mg/kg, route oral; details: BALB/c, in vivo, read-out: CL(app)
Cytochrome P450 3A4 = Cytochrome P450 3A4 (Homo sapiens, UniProt P08684); assay: Inhibition of CYP3A4 in human hepatic microsomes after 20 mins by LC/MS/MS method; assay type: ADME, Liver
[8] = Intrinsic clearance in human liver microsomes assessed per mg protein at 1 uM in presence of NADPH after 0.5 to 30 mins by LC/MS/MS method; assay type: ADME; details: read-out: CLH
[9] = Cmax in BALB/c mouse at 10 mg/kg, po after 24 hrs by LC/MS/MS method; assay type: ADME, organism-based; set-up: dose 10 mg/kg, route oral; details: in vivo
[10] = Intrinsic clearance in mouse liver microsomes assessed per mg protein at 1 uM in presence of NADPH after 0.5 to 30 mins by LC/MS/MS method; assay type: ADME; details: read-out: CLH
hERG (KCNH2) [11] = biological target: T1, hERG (KCNH2) (Homo sapiens, UniProt Q12809); assay: Inhibition of human ERG assessed as reduction in channel currents at 1 uM
T1 sequence (Q12809 whole entry): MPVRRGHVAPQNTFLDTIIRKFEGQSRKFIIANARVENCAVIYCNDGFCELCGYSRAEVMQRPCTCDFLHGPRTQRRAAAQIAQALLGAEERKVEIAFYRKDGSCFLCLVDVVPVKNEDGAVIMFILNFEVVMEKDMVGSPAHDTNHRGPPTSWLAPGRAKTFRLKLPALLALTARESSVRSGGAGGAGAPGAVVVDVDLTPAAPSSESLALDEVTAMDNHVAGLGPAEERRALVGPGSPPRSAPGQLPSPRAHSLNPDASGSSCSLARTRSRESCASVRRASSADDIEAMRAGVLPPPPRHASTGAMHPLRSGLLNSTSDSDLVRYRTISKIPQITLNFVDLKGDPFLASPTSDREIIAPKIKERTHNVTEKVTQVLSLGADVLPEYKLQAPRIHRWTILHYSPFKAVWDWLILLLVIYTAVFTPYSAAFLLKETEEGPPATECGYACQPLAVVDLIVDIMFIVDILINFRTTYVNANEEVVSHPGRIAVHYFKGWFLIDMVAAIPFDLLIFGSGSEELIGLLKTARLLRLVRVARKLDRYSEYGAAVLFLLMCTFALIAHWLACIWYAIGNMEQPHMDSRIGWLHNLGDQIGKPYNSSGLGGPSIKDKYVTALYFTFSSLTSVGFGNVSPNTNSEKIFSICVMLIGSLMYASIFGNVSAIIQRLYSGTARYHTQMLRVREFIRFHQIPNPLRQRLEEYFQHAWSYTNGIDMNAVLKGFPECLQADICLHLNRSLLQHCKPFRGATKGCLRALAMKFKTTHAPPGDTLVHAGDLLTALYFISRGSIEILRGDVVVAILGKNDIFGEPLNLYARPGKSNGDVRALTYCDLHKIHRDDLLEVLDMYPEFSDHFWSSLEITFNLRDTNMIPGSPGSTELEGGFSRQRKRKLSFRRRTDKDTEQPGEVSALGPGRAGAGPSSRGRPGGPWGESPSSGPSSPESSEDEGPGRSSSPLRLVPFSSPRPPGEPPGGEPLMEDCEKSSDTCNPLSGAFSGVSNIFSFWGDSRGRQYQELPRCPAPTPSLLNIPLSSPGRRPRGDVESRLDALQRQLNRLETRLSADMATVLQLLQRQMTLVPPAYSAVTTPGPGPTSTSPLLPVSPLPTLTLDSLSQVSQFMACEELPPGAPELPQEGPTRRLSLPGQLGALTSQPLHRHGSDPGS

Cytochrome P450 2D6 = Cytochrome P450 2D6 (Homo sapiens, UniProt P10635); assay: Inhibition of CYP2D6 in human hepatic microsomes after 20 mins by LC/MS/MS method; assay type: ADME, Liver
Cytochrome P450 1A2 = biological target: T2, Cytochrome P450 1A2 (Homo sapiens, UniProt P05177); assay: Inhibition of CYP1A2 in human hepatic microsomes after 20 mins by LC/MS/MS method; assay type: ADME, Liver
T2 sequence (P05177 whole entry): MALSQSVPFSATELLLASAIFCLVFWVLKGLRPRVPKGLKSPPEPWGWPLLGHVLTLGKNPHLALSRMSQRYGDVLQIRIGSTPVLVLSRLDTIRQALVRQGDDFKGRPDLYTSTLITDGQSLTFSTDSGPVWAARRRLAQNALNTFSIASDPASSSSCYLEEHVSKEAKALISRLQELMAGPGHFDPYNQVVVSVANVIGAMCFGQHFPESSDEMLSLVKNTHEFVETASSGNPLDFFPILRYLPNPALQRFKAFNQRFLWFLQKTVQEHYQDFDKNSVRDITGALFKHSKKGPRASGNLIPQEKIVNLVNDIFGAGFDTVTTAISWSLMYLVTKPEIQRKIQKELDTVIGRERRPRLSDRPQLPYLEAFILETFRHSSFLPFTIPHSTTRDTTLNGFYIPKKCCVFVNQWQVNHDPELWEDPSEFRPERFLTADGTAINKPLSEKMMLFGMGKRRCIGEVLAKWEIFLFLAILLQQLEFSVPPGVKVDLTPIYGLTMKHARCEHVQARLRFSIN

NCI-H1975 [12] = assay: Antitumor activity against human NCI-H1975 cells xenografted in nude mouse assessed as reduction in tumor growth at 30 mg/kg/day, ig relative to untreated control; assay type: functional; details: route intragastric
Mus musculus = assay: Apparent volume of distribution in BALB/c mouse at 10 mg/kg, po after 24 hrs by LC/MS/MS method; assay type: ADME, organism-based; set-up: dose 10 mg/kg, route oral; details: in vivo
[13] = Intrinsic clearance in dog liver microsomes assessed per mg protein at 1 uM in presence of NADPH after 0.5 to 30 mins by LC/MS/MS method; assay type: ADME, Canis lupus familiaris; details: read-out: CLH
[14] = Intrinsic clearance in monkey liver microsomes assessed per mg protein at 1 uM in presence of NADPH after 0.5 to 30 mins by LC/MS/MS method; assay type: ADME, Macaca mulatta; details: rhesus monkey, read-out: CLH
hERG (KCNH2) [15] = biological target: T1, hERG (KCNH2); assay: Inhibition of human ERG assessed as reduction in channel currents at 10 uM
Cytochrome P450 2C19 = Cytochrome P450 2C19 (Homo sapiens, UniProt P33261); assay: Inhibition of CYP2C19 in human hepatic microsomes after 20 mins by LC/MS/MS method; assay type: ADME, Liver
[16] = Ratio of drug level in brain to plasma in BALB/c mouse at 30 mg/kg, po after 6 hrs by LC/MS/MS method; assay type: ADME, organism-based; set-up: dose 30 mg/kg, route oral; details: read-out: BPR
Procedure, shortened: (§1)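 BALB/c mice received a single oral dose of 30 mg/kg. Drug concentrations in lung, brain and plasma were measured at multiple time points over 6 h. Mean tissue levels are expressed as a lung/plasma/brain ratio, with plasma set to 1.0.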

[17] = Ratio of drug level in lung to plasma in BALB/c mouse at 30 mg/kg, po after 6 hrs by LC/MS/MS method; assay type: ADME, organism-based; set-up: dose 30 mg/kg, route oral
Procedure, shortened: as §1

[18] = Intrinsic clearance in rat liver microsomes assessed per mg protein at 1 uM in presence of NADPH after 0.5 to 30 mins by LC/MS/MS method; assay type: ADME; details: read-out: CLH
SW-620 = assay: Growth inhibition of human SW620 cells at 5 uM; assay type: functional; details: read-out: GI

Compound: COc1cc2ncnc(Nc3cccc(Br)c3)c2cc1NC(=O)/C(F)=C/CN(C)C
IC50 (A-431): 2100 nM | IC50 [1]: 8.3 nM | IC50 (NCI-H1975 [2]): 3300 nM | IC50 [4]: 2.6 nM

Compound: CCOc1cc2ncnc(Nc3ccc(OCC4CC4)c(Cl)c3)c2cc1NC(=O)/C(F)=C/CN(C)C
IC50 (A-431): 750 nM | IC50 [1]: 3.5 nM | IC50 (NCI-H1975 [2]): 1190 nM | IC50 [4]: 3.6 nM

Compound: CCOc1cc2ncnc(Nc3ccc(OCC4CC4)c(Cl)c3)c2cc1NC(=O)/C(F)=C\CN(C)C
IC50 (A-431): 1340 nM | IC50 (NCI-H1975 [2]): 2980 nM | IC50 [4]: 11.2 nM

Compound: CCOc1cc2ncnc(Nc3ccc(OCc4ccccn4)c(Cl)c3)c2cc1NC(=O)/C(F)=C/CN(C)C
bioavailability [5]: 89.4% | IC50 (Cytochrome P450 2C9): > 10000 nM | IC50 (A-431): 340 nM | AUC(0-inf) [6]: 16.6 µM·h | IC50 [1]: 3.77 nM | CL/F [7]: 20 mL/min/kg | IC50 (Cytochrome P450 3A4): > 10000 nM | microsomal CLint at 1 µM [8]: 27 µL/min/mg | Cmax [9]: 2660 nM | microsomal CLint at 1 µM [10]: 47 µL/min/mg | inhibition at 1 µM (hERG (KCNH2) [11]): 0% | IC50 (Cytochrome P450 2D6): > 10000 nM | IC50 [4]: 0.18 nM | IC50 (Cytochrome P450 1A2): > 10000 nM | T/C (NCI-H1975 [12]): 15.6% | Vz (Mus musculus): 3.94 L/kg | IC50 [3]: 1.38 nM | microsomal CLint at 1 µM [13]: 95 µL/min/mg | microsomal CLint at 1 µM [14]: 97 µL/min/mg | inhibition at 10 µM (hERG (KCNH2) [15]): 3.06% | IC50 (Cytochrome P450 2C19): > 10000 nM | Kp at 6 h [16]: 0.29 | Kp at 6 h [17]: 11 | microsomal CLint at 1 µM [18]: 33 µL/min/mg

Compound: CCOc1cc2ncnc(Nc3ccc(Oc4ccc(C)nc4)c(Cl)c3)c2cc1NC(=O)/C(F)=C\CN1CCCCC1
IC50 (A-431): 24800 nM | IC50 (NCI-H1975 [2]): 6420 nM | IC50 [4]: 39.2 nM

Compound: COc1cccc2c1C(=O)c1c(O)c3c(c(O)c1C2=O)C[C@@](O)(C(=O)CO)C[C@@H]3O[C@H]1C[C@H](N)[C@H](O)[C@H](C)O1 [DOXORUBICIN]
inhibition of growth at 5 µM (SW-620): 79.8%

Compound: COc1cc2ncnc(Nc3ccc(OCc4cccc(F)c4)c(Cl)c3)c2cc1NC(=O)/C(F)=C\CN(C)C
IC50 (A-431): 1690 nM | IC50 (NCI-H1975 [2]): 2000 nM | IC50 [4]: 1.3 nM

Further lines, with some results ahead:

IC50 (A-431): 2630 nM | IC50 [1]: 59.8 nM | IC50 (NCI-H1975 [2]): 2020 nM | IC50 [3]: 1540 nM
Compound: COc1cc2ncnc(Nc3ccc(F)c(Cl)c3)c2cc1NC(=O)/C(F)=C/CN1CCOCC1

IC50 (A-431): 1800 nM | IC50 (NCI-H1975 [2]): 710 nM | IC50 [4]: 2.55 nM
Compound: O=C(Nc1cc2c(Nc3ccc(F)c(Cl)c3)ncnc2cc1O[C@H]1CCOC1)/C(F)=C\CN1CCCCC1

IC50 (A-431): 11500 nM | IC50 (NCI-H1975 [2]): 4370 nM | IC50 [3]: 1570 nM
Compound: O=C(Nc1cc2c(Nc3ccc(F)c(Cl)c3)ncnc2cc1O[C@H]1CCOC1)/C(F)=C/CN1CCOCC1
inhibition at 1 µM (hERG (KCNH2) [11]): 0.94% | inhibition at 10 µM (hERG (KCNH2) [15]): 11.1%

IC50 (A-431): 3490 nM | IC50 [1]: 37.9 nM | IC50 (NCI-H1975 [2]): 3600 nM | IC50 [4]: 12.9 nM
Compound: CCOc1cc2ncnc(Nc3ccc(Oc4ccc(C)nc4)c(Cl)c3)c2cc1NC(=O)/C(F)=C/CN1CCCCC1

IC50 (A-431): 1560 nM | IC50 [1]: 16.4 nM | IC50 (NCI-H1975 [2]): 290 nM | IC50 [4]: 2.6 nM
Compound: O=C(Nc1cc2c(Nc3ccc(F)c(Cl)c3)ncnc2cc1O[C@H]1CCOC1)/C(F)=C/CN1CCCCC1
